In ChEMBL document CHEMBL4251599, “Synthesis and biological evaluation of coumarin derivatives containing imidazole skeleton as potential antibacterial agents” (Eur J Med Chem, 2018):
In brackets after ≈: the same amount, converted by molar mass.

Assays:
[1] = test system: Flavobacterium columnare; test: Bactericidal activity against Flavobacterium columnare FC-G1 incubated for 24 hrs followed by re-plating on nutrient agar and measured after overnight incubation by two fold serial dilution method; format: functional; conditions: FC-G1, 24 h
Method in brief: (§1)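 After the MIC read, 100 µl from every tube without visible growth was spread on nutrient agar lacking compound. Plates were incubated overnight at 28 ± 1 °C. MBC was taken as the lowest concentration killing >99.9% of the initial population, seen as no growth on agar.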

[2] = test system: Staphylococcus aureus; test: Antibacterial activity against Staphylococcus aureus ATCC 29213 after 24 hrs by two fold serial dilution method; format: functional; conditions: ATCC 29213, 24 h
Method in brief: (§2)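 Broth two-fold serial dilution per CLSI, in nutrient broth. Inoculum from 24 h cultures at 28 ± 1 °C, adjusted in saline to 1×10^7-2×10^7 cfu/mL, then diluted to 1×10^5-2×10^5 cfu/mL. Test range 256 down to 0.50 µM and lower. Tubes held 24 h at 28 ± 1 °C. MIC read visually. Enrofloxacin and norfloxacin served as standards.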

[3] = test system: Streptococcus agalactiae; test: Antibacterial activity against Streptococcus agalactiae WB1445 after 24 hrs by two fold serial dilution method; format: functional; conditions: WB1445, 24 h; method in brief: as §2
[4] = test system: Escherichia coli; test: Bactericidal activity against Escherichia coli ATCC 35150 incubated for 24 hrs followed by re-plating on nutrient agar and measured after overnight incubation by two fold serial dilution method; format: functional; conditions: ATCC 35150, 24 h; method in brief: as §1
[5] = test system: Streptococcus agalactiae; test: Bactericidal activity against Streptococcus agalactiae WB1445 incubated for 24 hrs followed by re-plating on nutrient agar and measured after overnight incubation by two fold serial dilution method; format: functional; conditions: WB1445, 24 h; method in brief: as §1
[6] = test system: Staphylococcus aureus; test: Bactericidal activity against Staphylococcus aureus ATCC 29213 incubated for 24 hrs followed by re-plating on nutrient agar and measured after overnight incubation by two fold serial dilution method; format: functional; conditions: ATCC 29213, 24 h; method in brief: as §1
[7] = test system: Flavobacterium columnare; test: Antibacterial activity against Flavobacterium columnare FC-G1 after 24 hrs by two fold serial dilution method; format: functional; conditions: FC-G1, 24 h; method in brief: as §2
[8] = test system: Escherichia coli; test: Antibacterial activity against Escherichia coli ATCC 35150 after 24 hrs by two fold serial dilution method; format: functional; conditions: ATCC 35150, 24 h; method in brief: as §2
[9] = Inhibition of Escherichia coli ATCC 35150 FabI in presence of t-O-NAC and NADH up to 1 min by spectrophotometric analysis
Method in brief: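 Recombinant His-tagged FabI, expressed in E. coli BL21(DE3) and purified on Ni-NTA, was used at 20 µL of 100 µg/mL stock in 0.1 M PBS-DTT. Compounds were tested at 128-1 µM with 10 µL of 4 mM t-O-NAC, and 20 µL of 2 mM NADH started the reaction. NADH oxidation was followed at 340 nm for 1 min. IC50 came from dose-response plots.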

[10] = biological target: T1, Enoyl-(Acyl-carrier-protein) reductase II (Streptococcus agalactiae serotype V (strain ATCC BAA-611 / 2603 V/R), UniProt Q8E1K8); test: Inhibition of Streptococcus agalactiae WB1445 FabK in presence of t-O-NAC and NADH up to 1 min by spectrophotometric analysis
T1 sequence (Q8E1K8 whole entry): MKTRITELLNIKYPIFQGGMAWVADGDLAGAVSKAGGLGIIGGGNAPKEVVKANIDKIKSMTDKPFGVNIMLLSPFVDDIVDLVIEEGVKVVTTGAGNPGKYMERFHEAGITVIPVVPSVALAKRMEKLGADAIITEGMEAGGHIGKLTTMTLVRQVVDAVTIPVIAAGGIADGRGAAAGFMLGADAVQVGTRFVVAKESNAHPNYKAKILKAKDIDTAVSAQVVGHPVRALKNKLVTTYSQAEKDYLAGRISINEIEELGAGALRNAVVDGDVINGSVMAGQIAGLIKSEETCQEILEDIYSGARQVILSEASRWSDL
Method in brief: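 Recombinant His-tagged FabK (20 µL of 150 µg/mL stock) was assayed in 100 µL of 0.1 M ADA-DTT, pH 6.5, against compounds at 128-1 µM, with 10 µL of 4 mM t-O-NAC. Addition of 20 µL of 2 mM NADH started the reaction. Absorbance at 340 nm was read for 1 min. IC50 was estimated from dose-response curves.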

Structure (SMILES) | MIC [2] | MIC [3] | MIC [7] | MIC [8] | IC50 [9] | IC50 [10] | MBC [1] | MBC [4] | MBC [5] | MBC [6]
O=c1ccc2ccc(OCCCCCCn3ccnc3-c3ccccc3)cc2o1 | > 256 µM | > 256 µM | > 256 µM | > 256 µM | – | – | > 256 µM | > 256 µM | > 256 µM | > 256 µM
O=c1ccc2ccc(OCCBr)cc2o1 | > 256 µM | > 256 µM | > 256 µM | > 256 µM | – | – | > 256 µM | > 256 µM | > 256 µM | > 256 µM
Cc1cn(CCOc2ccc3ccc(=O)oc3c2)cn1 | > 256 µM | > 256 µM | > 256 µM | 16 µM (≈ 4.32 µg/mL) | – | – | > 256 µM | 64 µM (≈ 17.3 µg/mL) | > 256 µM | > 256 µM
O=c1ccc2ccc(OCCn3ccnc3-c3ccccc3)cc2o1 | > 256 µM | > 256 µM | > 256 µM | 128 µM (≈ 42.5 µg/mL) | – | – | > 256 µM | 512 µM (≈ 170 µg/mL) | > 256 µM | > 256 µM
Cc1nccn1CCOc1ccc2ccc(=O)oc2c1 | > 256 µM | > 256 µM | > 256 µM | 64 µM (≈ 17.3 µg/mL) | – | – | > 256 µM | 256 µM (≈ 69.2 µg/mL) | > 256 µM | > 256 µM
O=c1ccc2ccc(OCCn3cnc4ccccc43)cc2o1 | 64 µM (≈ 19.6 µg/mL) | > 256 µM | > 256 µM | 128 µM (≈ 39.2 µg/mL) | – | – | > 256 µM | 256 µM (≈ 78.4 µg/mL) | > 256 µM | 256 µM (≈ 78.4 µg/mL)
O=c1ccc2ccc(OCCCCCCn3cnc4ccccc43)cc2o1 | 32 µM (≈ 11.6 µg/mL) | 32 µM (≈ 11.6 µg/mL) | 32 µM (≈ 11.6 µg/mL) | > 256 µM | – | – | 128 µM (≈ 46.4 µg/mL) | > 256 µM | 128 µM (≈ 46.4 µg/mL) | 256 µM (≈ 92.8 µg/mL)
O=c1ccc2ccc(OCCCCBr)cc2o1 | > 256 µM | > 256 µM | > 256 µM | > 256 µM | – | – | > 256 µM | > 256 µM | > 256 µM | > 256 µM
O=c1ccc2ccc(OCCCCCCCCCCBr)cc2o1 | > 256 µM | > 256 µM | > 256 µM | > 256 µM | – | – | > 256 µM | > 256 µM | > 256 µM | > 256 µM

Now from value to compound, other results behind:

MIC [2] | MIC [3] | MIC [7] | MIC [8] | IC50 [9] | IC50 [10] | Structure (SMILES) | MBC [1] | MBC [4] | MBC [5] | MBC [6]
> 256 µM | > 256 µM | > 256 µM | 128 µM (≈ 32.8 µg/mL) | – | – | O=c1ccc2ccc(OCCn3ccnc3)cc2o1 | > 256 µM | 256 µM (≈ 65.6 µg/mL) | > 256 µM | > 256 µM
– | > 256 µM | > 256 µM | – | – | – | O=c1ccc2ccc(OCCCCCCCCn3cccn3)cc2o1 | > 256 µM | – | > 256 µM | –
64 µM (≈ 23.6 µg/mL) | 16 µM (≈ 5.9 µg/mL) | 4 µM (≈ 1.47 µg/mL) | > 256 µM | – | – | Cc1cc(=O)oc2cc(OCCCCCCCCn3ccnc3C)ccc12 | 8 µM (≈ 2.95 µg/mL) | > 256 µM | 16 µM (≈ 5.9 µg/mL) | 256 µM (≈ 94.3 µg/mL)
– | 32 µM (≈ 10.9 µg/mL) | 64 µM (≈ 21.9 µg/mL) | – | 79.5 µM | 7.68 µM | O=c1ccc2ccc(OCCCCCCCCn3cncn3)cc2o1 | 128 µM (≈ 43.7 µg/mL) | – | 64 µM (≈ 21.9 µg/mL) | –
64 µM (≈ 20 µg/mL) | > 256 µM | 64 µM (≈ 20 µg/mL) | 32 µM (≈ 10 µg/mL) | – | – | O=c1ccc2ccc(OCCCCCCn3ccnc3)cc2o1 | 128 µM (≈ 40 µg/mL) | 64 µM (≈ 20 µg/mL) | > 256 µM | 64 µM (≈ 20 µg/mL)
32 µM (≈ 12.9 µg/mL) | 32 µM (≈ 12.9 µg/mL) | 16 µM (≈ 6.47 µg/mL) | > 256 µM | – | – | Cc1cc(=O)oc2cc(OCCCCCCCCn3cnc4ccccc43)ccc12 | 64 µM (≈ 25.9 µg/mL) | > 256 µM | 64 µM (≈ 25.9 µg/mL) | 256 µM (≈ 104 µg/mL)
64 µM (≈ 22.7 µg/mL) | 8 µM (≈ 2.84 µg/mL) | 4 µM (≈ 1.42 µg/mL) | > 256 µM | – | – | Cc1cc(=O)oc2cc(OCCCCCCCCn3ccnc3)ccc12 | 16 µM (≈ 5.67 µg/mL) | > 256 µM | 16 µM (≈ 5.67 µg/mL) | 256 µM (≈ 90.7 µg/mL)
